From ChEMBL document CHEMBL2203144, “Synthesis and evaluation of antimicrobial activity of 4H-pyrimido[2,1-b]benzothiazole, pyrazole and benzylidene derivatives of curcumin” (Eur J Med Chem, 2012)
Calls of active or inactive are those of the source. The rule behind the calls is not given here.

Columns and labels:
Bacillus cereus = assay: Antibacterial activity against Bacillus cereus MTCC 7350 after 24 hrs by broth microdilution method; assay type: functional
Procedure, shortened: (§1)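 Microwell broth dilution in brain heart infusion broth (nutrient broth adjusted to pH 7.0). Inoculum from 16 h cultures, adjusted to 0.5 McFarland (1.5 × 10⁸ CFU/mL). 10 µL compound (serial dilutions 20 down to 0.625 or 0.312 µM/mL) plus 10 µL culture added to 150 µL broth. Incubated 24 h at 37 °C. MIC95 is the lowest concentration with no turbidity. Ciprofloxacin reference; inoculum and broth controls.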

Aspergillus niger [1] = assay: Antifungal activity against Aspergillus niger after 72 hrs by broth dilution method; assay type: functional
Procedure, shortened: (§2)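 Compounds and fluconazole reference were dissolved in acetone at 120 µM/mL and serially diluted to 20–0.315 µM/mL. 10 µL compound plus 10 µL fungal culture broth added to 150 µL Sabouraud dextrose medium per well. Optical density recorded, then incubated 72 h at 28 °C. MIC95 taken from absence of turbidity. Acetone-at-same-dilution solvent control.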

Salmonella typhi = assay: Antibacterial activity against Salmonella typhi ATCC 15499 after 24 hrs by broth microdilution method; assay type: functional, Salmonella enterica subsp. enterica serovar Typhi
Procedure, shortened: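 Broth microdilution in brain heart infusion broth in microwells. Inoculum was prepared from 16 h cultures adjusted to the 0.5 McFarland standard (1.5 × 10⁸ CFU/mL). Compounds were serially diluted from 20 down to 0.625 µM/mL and added to the broth, followed by the bacterial culture. Plates were incubated 24 h at 37 °C, with optical density read. MIC95 was the lowest concentration giving no turbidity. Inoculum and broth controls were included.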

Aspergillus flavus [2] = assay: Antifungal activity against Aspergillus flavus after 72 hrs by broth dilution method; assay type: functional; procedure, shortened: as §2
Escherichia coli = assay: Antibacterial activity against Escherichia coli ATCC 35218 after 24 hrs by broth microdilution method; assay type: functional; procedure, shortened: as §1
Aspergillus fumigatus [3] = assay: Antifungal activity against Aspergillus fumigatus after 72 hrs by broth dilution method; assay type: functional; procedure, shortened: as §2
Aspergillus flavus [4] = assay: Antifungal activity against Aspergillus flavus after 72 hrs by agar disk diffusion method; assay type: functional
Procedure, shortened: (§3)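 Sterile filter-paper discs dipped in the acetone dilutions of compound (20–0.315 µM/mL), then dried to remove acetone. Sabouraud dextrose agar plates spread with 1 mL fungal culture. Discs placed aseptically; one drug-free disc served as growth control; fluconazole reference. Plates incubated upright 72 h at 28 °C. Zone of inhibition measured in mm with a scale.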

[5] = Cytotoxicity against human L123 cells after 48 hrs by MTT assay; assay type: cell-based
Procedure, shortened: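 MTT assay. 2×10³ cells per well in MEM + 10% FBS, attached 24 h, then treated at 5, 10, 20, 50 and 100 µM/mL for 48 h; controls received medium with 0.2% DMSO. Duplicate treatments. Cells PBS-washed, given MTT (stock 1 mg/mL) for 4 h at 37 °C. Formazan dissolved in DMSO, read at 590 nm. IC50 is the concentration reducing viability by 50%.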

Providencia rettgeri = assay: Antibacterial activity against Providencia rettgeri DRDE after 24 hrs by broth microdilution method; assay type: functional; procedure, shortened: as §1
Aspergillus fumigatus [6] = assay: Antifungal activity against Aspergillus fumigatus after 72 hrs by agar disk diffusion method; assay type: functional; procedure, shortened: as §3
Pseudomonas aeruginosa = assay: Antibacterial activity against Pseudomonas aeruginosa ATCC 23564 after 24 hrs by broth microdilution method; assay type: functional; procedure, shortened: as §1
Staphylococcus aureus = assay: Antibacterial activity against Staphylococcus aureus ATCC 11632 after 24 hrs by broth microdilution method; assay type: functional; procedure, shortened: as §1
Aspergillus niger [7] = assay: Antifungal activity against Aspergillus niger after 72 hrs by agar disk diffusion method; assay type: functional; procedure, shortened: as §3
[8] = Salmonella enterica subsp. enterica serovar Typhi

Molecule `COc1cc(/C=C/C(=O)C(=Cc2ccccc2O)C(=O)/C=C/c2ccc(O)c(OC)c2)ccc1O` has an MIC95 (Bacillus cereus) of 1.25 uM/ml, an MIC95 (Aspergillus niger [1]) of 2.5 uM/ml and an MIC95 (Salmonella typhi) of 5 uM/ml. For the same molecule, the MIC95 (Aspergillus flavus [2]) was “inactive”, the MIC95 (Escherichia coli) was 2.5 uM/ml and the MIC95 (Aspergillus fumigatus [3]) was 2.5 uM/ml. For the same molecule, the “inhibition zone (IZ)” value (Aspergillus flavus [4]) was “inactive”, the IC50 [5] was 50 uM/ml and the MIC95 (Providencia rettgeri) was 1.25 uM/ml. For the same molecule, the “inhibition zone (IZ)” value (Aspergillus fumigatus [6]) was 20 mm, the MIC95 (Pseudomonas aeruginosa) was 1.25 uM/ml and the MIC95 (Staphylococcus aureus) was 1.25 uM/ml. For the same molecule, the “inhibition zone (IZ)” value (Aspergillus niger [7]) was 17 mm.
For `COc1cc(/C=C/C(=O)C2=C(/C=C/c3ccc(O)c(OC)c3)N=C3Sc4ccccc4N3C2c2ccccc2O)ccc1O` (configuration not stated), the MIC95 (Bacillus cereus) was 5 uM/ml, the MIC95 (Aspergillus niger [1]) was “inactive” and the MIC95 (Salmonella typhi; [8]) was “inactive”. The MIC95 (Aspergillus flavus [2]) was “inactive”, the MIC95 (Escherichia coli) was “inactive” and the MIC95 (Aspergillus fumigatus [3]) was “inactive”. For the same molecule, the “inhibition zone (IZ)” value (Aspergillus flavus [4]) was “inactive”, the IC50 [5] was 50 uM/ml and the MIC95 (Providencia rettgeri) was “inactive”. The “inhibition zone (IZ)” value (Aspergillus fumigatus [6]) was “inactive”, the MIC95 (Pseudomonas aeruginosa) was 20 uM/ml and the MIC95 (Staphylococcus aureus) was 20 uM/ml. The “inhibition zone (IZ)” value (Aspergillus niger [7]) was “inactive”.
In the case of `COc1cc(/C=C/C(=O)C2=C(/C=C/c3ccc(O)c(OC)c3)N=C3Sc4ccccc4N3C2c2ccc(Cl)cc2)ccc1O` (configuration not stated), the MIC95 (Bacillus cereus) is reported as 5 uM/ml, the MIC95 (Aspergillus niger [1]) is reported as “inactive” and the MIC95 (Salmonella typhi; [8]) is reported as “inactive”. For the same molecule, the MIC95 (Aspergillus flavus [2]) was “inactive”, the MIC95 (Escherichia coli) was 10 uM/ml and the MIC95 (Aspergillus fumigatus [3]) was “inactive”. The “inhibition zone (IZ)” value (Aspergillus flavus [4]) was “inactive”, the IC50 [5] was greater than 100 uM/ml and the MIC95 (Providencia rettgeri) was “inactive”. The “inhibition zone (IZ)” value (Aspergillus fumigatus [6]) was “inactive”, the MIC95 (Pseudomonas aeruginosa) was 20 uM/ml and the MIC95 (Staphylococcus aureus) was “inactive”. The “inhibition zone (IZ)” value (Aspergillus niger [7]) was “inactive”.
In the case of `COc1cc(/C=C/C(=O)C(=Cc2ccc(N(C)C)cc2)C(=O)/C=C/c2ccc(O)c(OC)c2)ccc1O`, the MIC95 (Bacillus cereus) is reported as 0.625 uM/ml, the MIC95 (Aspergillus niger [1]) is reported as 5 uM/ml and the MIC95 (Salmonella typhi) is reported as 2.5 uM/ml. The MIC95 (Aspergillus flavus [2]) was “inactive”, the MIC95 (Escherichia coli) was “inactive” and the MIC95 (Aspergillus fumigatus [3]) was 1.25 uM/ml. For the same molecule, the “inhibition zone (IZ)” value (Aspergillus flavus [4]) was “inactive”, the IC50 [5] was greater than 100 uM/ml and the MIC95 (Providencia rettgeri) was “inactive”. The “inhibition zone (IZ)” value (Aspergillus fumigatus [6]) was 20 mm, the MIC95 (Pseudomonas aeruginosa) was 1.25 uM/ml and the MIC95 (Staphylococcus aureus) was 5 uM/ml. For the same molecule, the “inhibition zone (IZ)” value (Aspergillus niger [7]) was 15 mm.
